Data on eight compounds can be found in ChEMBL document CHEMBL1795253, “Synthesis and biological evaluation in U87MG glioma cells of (ethynylthiophene)sulfonamido-based hydroxamates as matrix metalloproteinase inhibitors” (Eur J Med Chem, 2011).

Assay [1] has as its target T1, Interstitial collagenase (Homo sapiens, UniProt P03956).
T1 sequence (P03956 whole entry): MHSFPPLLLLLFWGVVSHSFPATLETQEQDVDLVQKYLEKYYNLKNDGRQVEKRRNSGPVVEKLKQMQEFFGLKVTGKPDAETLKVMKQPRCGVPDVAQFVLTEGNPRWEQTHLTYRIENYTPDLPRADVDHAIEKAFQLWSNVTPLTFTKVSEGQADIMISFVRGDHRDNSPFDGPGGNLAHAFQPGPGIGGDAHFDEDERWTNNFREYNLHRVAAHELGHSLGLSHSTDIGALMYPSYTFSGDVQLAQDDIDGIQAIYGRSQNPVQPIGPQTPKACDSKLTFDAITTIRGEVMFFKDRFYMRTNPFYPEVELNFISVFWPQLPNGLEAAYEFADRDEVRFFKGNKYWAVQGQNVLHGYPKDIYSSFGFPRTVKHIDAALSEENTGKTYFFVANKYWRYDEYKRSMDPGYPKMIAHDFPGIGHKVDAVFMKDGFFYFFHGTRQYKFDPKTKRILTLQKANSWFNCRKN
Kind of assay: Inhibition of human MMP1 by fluorometric assay.

Assay [2] concerns the target 72 kDa type IV collagenase (Homo sapiens, UniProt P08253). Kind of assay: Inhibition of human MMP2 by fluorometric assay.
Assay [3] concerns the target Stromelysin-1 (Homo sapiens, UniProt P08254). The assay is described as follows: Inhibition of human MMP3 by fluorometric assay.
Assay [4] concerns the target Neutrophil collagenase (Homo sapiens, UniProt P22894). Kind of assay: Inhibition of human MMP8 by fluorometric assay.
In assay [5] the target is Matrix metalloproteinase-9 (Homo sapiens, UniProt P14780). The assay is described as follows: Inhibition of human MMP9 by fluorometric assay.
Assay [6] deals with Matrix metalloproteinase-14 (Homo sapiens, UniProt P50281). Kind of assay: Inhibition of human MMP14 by fluorometric assay. In short, it runs like this:
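Pro-enzymes activated with APMA (2 mM 2 h, MMP-1; 2 mM 1 h, MMP-2/-8; 1 mM 1 h, MMP-9; all 37 °C) or trypsin then soybean trypsin inhibitor (MMP-3). MMP-14 was catalytic domain. Enzyme (MMP-1 2.0, MMP-2 0.5, MMP-3 5.0, MMP-8 1.5, MMP-9 1.3, MMP-14 1.0 nM) with inhibitor at 7 concentrations, 2 h, 25 °C, in Tris pH 7.5, 1% DMSO.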

Assay [7] addresses T2, Matrix metalloproteinase-25 (Homo sapiens, UniProt Q9NPA2).
T2 sequence (Q9NPA2 whole entry): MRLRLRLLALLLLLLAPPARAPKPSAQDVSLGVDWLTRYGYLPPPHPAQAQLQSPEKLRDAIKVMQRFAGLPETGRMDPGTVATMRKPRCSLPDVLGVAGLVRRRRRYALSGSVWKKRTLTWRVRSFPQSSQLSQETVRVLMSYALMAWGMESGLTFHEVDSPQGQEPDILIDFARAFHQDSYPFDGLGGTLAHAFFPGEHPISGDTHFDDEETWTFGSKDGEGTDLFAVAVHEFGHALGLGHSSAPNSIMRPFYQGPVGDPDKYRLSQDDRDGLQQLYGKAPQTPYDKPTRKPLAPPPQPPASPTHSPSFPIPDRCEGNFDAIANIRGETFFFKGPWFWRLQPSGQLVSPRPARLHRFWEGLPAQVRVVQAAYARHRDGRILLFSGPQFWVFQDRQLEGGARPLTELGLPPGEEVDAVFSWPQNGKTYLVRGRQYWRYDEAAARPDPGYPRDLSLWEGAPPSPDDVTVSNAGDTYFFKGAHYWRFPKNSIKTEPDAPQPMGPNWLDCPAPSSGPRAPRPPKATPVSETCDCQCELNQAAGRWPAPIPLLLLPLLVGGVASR
Kind of assay: Inhibition of human MMP25 by fluorometric assay. In short, it runs like this: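 E. coli-expressed, refolded MMP-25 catalytic domain added to MOCAcPLGLA2pr(Dnp)AR-NH2 plus varying inhibitor in HEPES pH 7.5 with 5 mM CaCl2, 0.01% Brij-35, 5% DMSO, 25 °C. Initial rates from fluorescence (ex 328/em 393 nm), read every 4 s over 10 min.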

A short description of assay [8]: Cytotoxicity against human U87MG cells assessed as dead cells at 5 nM after 24 hrs by trypan blue exclusion assay. The format is functional, U-87MG ATCC. The method in brief: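 U87MG human glioblastoma cells (RPMI, 10% FBS, 2 mM L-glutamine, penicillin/streptomycin, 1% non-essential amino acids, 37 °C, 5% CO2) seeded at 30,000 cells/cm2 in serum-free medium with 5 nM compound, DMSO vehicle ≤1% final, for 24 h. Cells lightly trypsinized, pelleted 800 x g 5 min, stained with 0.4% Trypan Blue in 0.9% NaCl, counted by haemocytometer; mean ± S.E.M., ≥3 experiments in duplicate.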

Assay [9] is described as follows: Antiinvasive activity against human U87MG cells at 5 nM after 24 hrs by Matrigel basement membrane transwell assay. The format is functional, U-87MG ATCC. The method in brief:
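U87MG cells (maintained in RPMI, 10% FBS, 37 °C, 5% CO2) suspended serum-free, 60,000 per upper transwell (8.0 μm filters coated with Matrigel 0.32 mg/mL), with inhibitor 5 nM, DMSO vehicle ≤1%. Lower chamber RPMI with 10% FBS. Invasion 24 h at 37 °C. Lower-surface cells fixed with p-formaldehyde, crystal violet-stained, counted in 5 fields. Inhibition versus untreated control. Duplicate, ≥3 experiments, mean ± S.E.M.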

A short description of assay [10]: (§1) Antiinvasive activity against human U87MG cells after 24 hrs by Matrigel basement membrane transwell assay. The format is functional, cell-based. The conditions noted are these: u-87mg atcc. The method in brief: (§2)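 Transwell filters (8.0 μm pores) coated with Matrigel (0.32 mg/mL) overnight at room temperature. U87MG cells in serum-free medium (60,000/400 μL) with inhibitor (1, 5, 25, 125 nM; DMSO ≤1%) in upper chamber; RPMI + 10% FBS below. 37 °C, 24 h.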

The subject of assay [11] is U-87MG ATCC. Described as §1. The format is functional, cell-based. In short, it runs like this:
as §2

Matrix metalloproteinase-9, sequence (P14780 whole entry): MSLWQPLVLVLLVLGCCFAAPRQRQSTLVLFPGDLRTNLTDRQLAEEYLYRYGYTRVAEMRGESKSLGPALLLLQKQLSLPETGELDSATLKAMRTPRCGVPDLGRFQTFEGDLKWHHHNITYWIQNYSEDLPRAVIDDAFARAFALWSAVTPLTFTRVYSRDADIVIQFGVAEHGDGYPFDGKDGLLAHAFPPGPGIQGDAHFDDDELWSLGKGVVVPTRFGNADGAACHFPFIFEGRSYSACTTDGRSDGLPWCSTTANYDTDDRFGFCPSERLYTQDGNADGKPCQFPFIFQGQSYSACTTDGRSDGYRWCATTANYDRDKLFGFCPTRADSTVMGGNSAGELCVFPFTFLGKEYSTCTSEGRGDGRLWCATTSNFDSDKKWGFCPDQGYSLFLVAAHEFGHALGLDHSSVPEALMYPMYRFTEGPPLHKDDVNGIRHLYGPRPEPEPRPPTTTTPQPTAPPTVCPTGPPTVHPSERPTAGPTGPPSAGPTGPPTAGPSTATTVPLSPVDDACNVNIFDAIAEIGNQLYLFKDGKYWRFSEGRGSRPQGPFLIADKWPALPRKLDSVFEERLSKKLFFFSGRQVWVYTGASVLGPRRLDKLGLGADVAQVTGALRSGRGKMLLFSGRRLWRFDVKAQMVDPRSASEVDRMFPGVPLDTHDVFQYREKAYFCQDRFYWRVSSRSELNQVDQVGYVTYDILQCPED
Stromelysin-1, sequence (P08254 whole entry): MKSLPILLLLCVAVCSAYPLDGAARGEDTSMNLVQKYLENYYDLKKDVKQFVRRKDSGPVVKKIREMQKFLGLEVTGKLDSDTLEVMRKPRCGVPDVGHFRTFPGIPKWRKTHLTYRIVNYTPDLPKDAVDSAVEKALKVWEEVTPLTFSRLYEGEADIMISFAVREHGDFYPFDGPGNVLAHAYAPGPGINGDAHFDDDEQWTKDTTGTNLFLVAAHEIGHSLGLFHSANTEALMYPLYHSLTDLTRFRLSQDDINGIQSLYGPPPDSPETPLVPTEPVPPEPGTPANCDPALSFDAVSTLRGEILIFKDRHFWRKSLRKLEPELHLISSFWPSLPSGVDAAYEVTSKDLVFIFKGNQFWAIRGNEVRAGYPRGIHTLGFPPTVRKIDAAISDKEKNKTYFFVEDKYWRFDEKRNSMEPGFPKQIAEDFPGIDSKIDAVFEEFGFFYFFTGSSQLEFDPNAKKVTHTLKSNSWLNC
Neutrophil collagenase, sequence (P22894 whole entry): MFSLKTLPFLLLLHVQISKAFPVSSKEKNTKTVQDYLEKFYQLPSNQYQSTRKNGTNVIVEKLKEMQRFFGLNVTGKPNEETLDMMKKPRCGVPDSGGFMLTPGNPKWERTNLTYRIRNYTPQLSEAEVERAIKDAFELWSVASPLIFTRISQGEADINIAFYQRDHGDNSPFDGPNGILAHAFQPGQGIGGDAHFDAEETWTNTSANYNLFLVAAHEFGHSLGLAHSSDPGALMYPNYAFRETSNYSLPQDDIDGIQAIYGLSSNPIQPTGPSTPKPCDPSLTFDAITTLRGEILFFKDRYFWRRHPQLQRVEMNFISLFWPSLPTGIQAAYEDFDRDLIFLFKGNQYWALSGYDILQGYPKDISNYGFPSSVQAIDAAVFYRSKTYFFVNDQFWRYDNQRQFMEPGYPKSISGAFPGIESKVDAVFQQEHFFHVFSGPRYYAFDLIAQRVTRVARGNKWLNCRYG
72 kDa type IV collagenase, sequence (P08253 whole entry): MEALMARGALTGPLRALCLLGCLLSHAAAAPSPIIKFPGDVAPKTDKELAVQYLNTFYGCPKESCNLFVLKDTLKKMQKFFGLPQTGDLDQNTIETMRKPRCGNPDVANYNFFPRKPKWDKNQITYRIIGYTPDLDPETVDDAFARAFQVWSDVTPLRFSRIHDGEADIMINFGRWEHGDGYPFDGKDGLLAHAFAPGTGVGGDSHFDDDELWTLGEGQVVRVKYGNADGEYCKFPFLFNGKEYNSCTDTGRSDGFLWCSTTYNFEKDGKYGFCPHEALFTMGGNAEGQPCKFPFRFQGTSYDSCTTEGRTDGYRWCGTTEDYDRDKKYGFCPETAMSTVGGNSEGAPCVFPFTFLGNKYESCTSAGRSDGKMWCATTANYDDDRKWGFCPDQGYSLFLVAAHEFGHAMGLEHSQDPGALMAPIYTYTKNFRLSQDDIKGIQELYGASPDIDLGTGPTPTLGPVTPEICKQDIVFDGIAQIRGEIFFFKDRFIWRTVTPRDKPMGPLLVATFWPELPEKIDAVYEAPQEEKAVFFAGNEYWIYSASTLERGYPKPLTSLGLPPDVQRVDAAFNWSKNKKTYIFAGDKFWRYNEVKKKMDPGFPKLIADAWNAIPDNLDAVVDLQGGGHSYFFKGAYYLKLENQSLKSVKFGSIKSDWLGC

One may read the IC50 as the point on the concentration scale where inhibition reaches its midpoint. A higher IC50 goes with weaker potency. For `CCCCc1ccc(C#Cc2ccc(S(=O)(=O)N[C@H](Cc3csc4ccccc34)C(=O)NO)s2)cc1`, the IC50 worked out at 56 µM in [1]; 17 nM in assay [2]; 320 nM in assay [3]; 1700 nM in [4]; 650 nM in assay [5]; 23000 nM in assay [6]. Besides, in assay [7], half-maximal inhibition (IC50) was put at 220 nM. The results for the Activity in [8] and in [9] were 14.4% and 34%, respectively.
Consider `CCCCc1ccc(C#Cc2ccc(S(=O)(=O)N3CSC[C@H]3C(=O)NO)s2)cc1`, for which the IC50 in [1] turned out to be 21 µM; in [2], 2.5 nM; in assay [3] it was 38 nM; in assay [4], 500 nM; in assay [5], 21 nM; in assay [6], 1600 nM. This compound registered an IC50 in assay [7] of 170 nM. Also, the Activity in assay [8] stood at 17.8%; in assay [9], 16%.
As for `CCCCc1ccc(C#Cc2ccc(S(=O)(=O)N[C@H](Cc3c[nH]c4ccccc34)C(=O)NO)s2)cc1`, the IC50 in assay [1] came out at 2.3 µM; in assay [3] it was 93 nM; in assay [4] it was 280 nM; in assay [5], 77 nM; in assay [6], 1700 nM; in assay [7], 76 nM. In addition, the Activity worked out at 6.8% in assay [8] and 48.4% in assay [9].
In the case of `CCCCc1ccc(C#Cc2ccc(S(=O)(=O)N[C@H](Cc3ccc(C(=O)c4ccccc4)cc3)C(=O)NO)s2)cc1`, the 50% inhibitory concentration (IC50) in [1] is 37 µM; in assay [2], 4 nM; in assay [3], 84 nM; in assay [4], 440 nM; in [5] it was 50 nM; in [6], 6600 nM. In assay [7], this compound yielded an IC50 of 340 nM. Moreover, the values for the Activity in [8] and in [9] were 9.38% and 27.5%, respectively.
Turning to `CCCCc1ccc(C#Cc2ccc(S(=O)(=O)N[C@H](Cc3ccc(OCc4ccccc4)cc3)C(=O)NO)s2)cc1`, the IC50 in [1] came out at 4.8 µM; in assay [2], 2.3 nM; in assay [3], 180 nM; in assay [4] it was 490 nM; in assay [5] it was 63 nM; in [6], 2100 nM. The IC50 was found to be 38 nM in [7] and 12 nM in [10]. The Activity in assay [8] was 12.3%; in assay [9], 42.6%; in [11] it was “Dose-dependent effect”.
Regarding `CCCCc1ccc(C#Cc2ccc(S(=O)(=O)NCC(=O)NO)s2)cc1`, the IC50 turned out to be 13 µM in assay [1]; 1.5 nM in [2]; 46 nM in assay [3]; 200 nM in assay [4]; 79 nM in [5]; 700 nM in [6]. Moreover, the half-inhibitory concentration (IC50) in [7] amounted to 34 nM. The Activity in assay [8] was 11.5%; in [9], 39.5%.
`COc1ccc(S(=O)(=O)N(Cc2cccnc2)[C@@H](C(=O)NO)C(C)C)cc1.Cl` [CGS-27023A] yielded an IC50 in [7] of 1.5 nM. Also, the values for the Activity in [8] and in assay [9] were 10.8% and 28.3%, respectively.
For the compound `CCCCc1ccc(C#Cc2ccc(S(=O)(=O)N3Cc4ccccc4C[C@@H]3C(=O)NO)s2)cc1`, the IC50 in [1] was found to be 6.7 µM; in assay [2] it was 1.3 nM; in assay [3], 11 nM; in [4] it was 30 nM; in assay [5], 4.3 nM; in assay [6], 112 nM. Besides, in [7], the midpoint of inhibition, the IC50, lay at 3.4 nM. Also, the Activity in [8] was 13.6%; in assay [9], 35.9%.
